In ChEMBL document CHEMBL1147025, “Synthesis of fluorescently tagged isoprenoid bisphosphonates that inhibit protein geranylgeranylation” (Bioorg Med Chem, 2007):
Calls of active or inactive are those of the source. The calls are words filed in the database; no cut-off is given here.

Key:
Conditions in all cases: Homo sapiens
K562 [1] = assay: Inhibition of DNA synthesis in K562 cells assessed as [3H]thymidine incorporation after 24 hrs; type: functional, cell-based
Outline: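 K562 cells grown at 37 °C, 5% CO2 in RPMI-1640 with 10% heat-inactivated FBS. Cells at 2 × 10^5 per 200 µL exposed to bisphosphonates (diluted in water) for 24 h, pulsed with [3H]thymidine (0.04 µCi/well) for the last 2 h. Incorporation into DNA measured by liquid scintillation counting; IC50 for 24 h exposure.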

K562 [2] = assay: Inhibition of GGPTase1 in K562 cells assessed as Rap1a geranylgeranylation after 24 hrs; type: cell-based
Outline: (§1)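 K562 cells (5 × 10^6 per 5 mL; RPMI-1640, 10% heat-inactivated FBS, 37 °C, 5% CO2) treated 24 h with bisphosphonates diluted in water. Untreated cells served as negative control and 10 µM lovastatin as positive prenylation control. Western blotting used pan-Ras antibody (farnesylation), Rab6 antibody (GGPTase II), and an antibody recognising only unmodified Rap1a (GGPTase I).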

K562 [3] = assay: Inhibition of Ras farnesylation in K562 cells by Western blot analysis after 24 hrs; type: functional, cell-based; outline: as §1
K562 [4] = assay: Inhibition of GGPTase2 in K562 cells assessed as Rab6 geranylgeranylation after 24 hrs; type: cell-based; outline: as §1

Row | IC50 (K562 [1]) [µM] | SMILES | Activity (K562 [2]) | Activity (K562 [3]) | Activity (K562 [4])
1 | > 100 | C/C(=C\CC(P(=O)(O)O)P(=O)(O)O)CC/C=C(\C)CNc1ccccc1C(=O)O | inactive | inactive | inactive
2 | > 100 | CC(C)=CCC/C(C)=C/CC(C/C=C(\C)CC/C=C(\C)CNc1ccccc1C(=O)O)(P(=O)(O)O)P(=O)(O)O | Active | inactive | Active
3 | > 100 | CC(C)=CCC/C(C)=C/CC(C/C=C(\C)CNc1ccccc1C(=O)O)(P(=O)(O)O)P(=O)(O)O | Active | inactive | Active
